Results as given in PubChem BioAssay.
This is one part of the list. A number with no mark means an inactive call. Activity calls are given as the source filed them.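 How the source made its calls, unless noted: active means mean of duplicate thallium-flux fluorescence ratios in parental host cells more than 5 SD below the buffer control mean (cut at about 0.38 in these data); inactive means the rest.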

Experiments:
[1] = molecular target: Potassium voltage-gated channel subfamily KQT member 1 (Homo sapiens) (UniProt P51787); test: blockers of human KCNQ1 channel – cell-based, Tl flux, duplicate, confirmation (AID 588353;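 active means primary screen active, with duplicate mean exceeding buffer control mean plus 3 SD of buffer wells, cut at about 28% in these data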;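 further: 0% = buffer control ratio and 100% = XE991 inhibitor control ratio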); conditions: KCNQ1 cell line, FluxOR thallium flux fluorescence, at 10 µM, hits give high values
Potassium voltage-gated channel subfamily KQT member 1 (Homo sapiens), sequence (P51787 whole entry, looked up): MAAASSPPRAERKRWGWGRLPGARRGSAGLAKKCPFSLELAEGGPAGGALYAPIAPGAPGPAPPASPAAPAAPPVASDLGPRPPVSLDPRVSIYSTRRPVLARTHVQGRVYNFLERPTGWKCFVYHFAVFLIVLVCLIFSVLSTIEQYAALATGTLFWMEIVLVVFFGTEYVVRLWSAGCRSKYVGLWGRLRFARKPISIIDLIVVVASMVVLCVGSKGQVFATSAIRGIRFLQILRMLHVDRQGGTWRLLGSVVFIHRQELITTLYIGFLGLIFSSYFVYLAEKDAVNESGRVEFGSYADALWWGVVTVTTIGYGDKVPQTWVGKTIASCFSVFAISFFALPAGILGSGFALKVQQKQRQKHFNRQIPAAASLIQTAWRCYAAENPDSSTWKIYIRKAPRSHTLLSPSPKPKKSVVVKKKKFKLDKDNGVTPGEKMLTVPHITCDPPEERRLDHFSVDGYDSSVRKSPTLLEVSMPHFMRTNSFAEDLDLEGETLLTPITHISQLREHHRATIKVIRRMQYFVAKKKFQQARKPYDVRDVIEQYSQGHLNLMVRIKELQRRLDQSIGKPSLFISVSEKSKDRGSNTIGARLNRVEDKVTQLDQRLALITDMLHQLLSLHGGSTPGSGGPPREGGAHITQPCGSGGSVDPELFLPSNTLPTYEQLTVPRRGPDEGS
Outline: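 Assay system – KCNQ1 CHO cells · Probe or stimulus – Tl2SO4 plus K2SO4 stimulus, each 12.5 mM in 5x stock · Times – dye loading 90 min, compound 20 min, both room temperature · Signal – kinetic FluxOR thallium-sensitive dye fluorescence, 10 s baseline, 110 s post-stimulus · Measure – percent inhibition of fluorescence change ratio, scaled buffer to XE991 · Repeats – duplicate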

[2] = nonspecific activity in CHO-K1 cells without KCNQ1 – parental CHO cells, Tl flux, counter-screen for KCNQ1 inhibitor project (AID 588366); conditions: parental CHO-K1, FluxOR thallium flux fluorescence ratio; at 10 µM; hits give low values; zero means no signal rise above baseline;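 further: ratio is peak minus minimum fluorescence divided by baseline fluorescence; actives read low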
Outline: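 System: parental CHO-K1 cells lacking KCNQ1 channel expression. Probe or stimulus: depolarizing K2SO4 plus Tl2SO4 stimulus, each 12.5 mM in 5x stock. Times: 90 min dye load, 20 min compound, room temperature. Measured by: real-time thallium-sensitive FluxOR dye fluorescence reading. Read-out: baseline-normalized fluorescence amplitude ratio, averaged over duplicates. Repeats: duplicates.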

[3] = molecular target: Potassium voltage-gated channel subfamily KQT member 2 (Rattus norvegicus) (UniProt O88943); test: block of rat KCNQ2 potassium channel – cell-based, selectivity assay for KCNQ1 inhibitor project (AID 651746;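 active means mean percent inhibition of the KCNQ2 thallium signal more than 5 SD above the buffer-only control wells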;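 on inhibition: 0% = buffer control wells and 100% = XE-991 inhibitor control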); conditions: KCNQ2 cells, FluxOR thallium flux fluorescence, at 10 µM; hits give high values
Potassium voltage-gated channel subfamily KQT member 2 (Rattus norvegicus), sequence (O88943 whole entry, looked up): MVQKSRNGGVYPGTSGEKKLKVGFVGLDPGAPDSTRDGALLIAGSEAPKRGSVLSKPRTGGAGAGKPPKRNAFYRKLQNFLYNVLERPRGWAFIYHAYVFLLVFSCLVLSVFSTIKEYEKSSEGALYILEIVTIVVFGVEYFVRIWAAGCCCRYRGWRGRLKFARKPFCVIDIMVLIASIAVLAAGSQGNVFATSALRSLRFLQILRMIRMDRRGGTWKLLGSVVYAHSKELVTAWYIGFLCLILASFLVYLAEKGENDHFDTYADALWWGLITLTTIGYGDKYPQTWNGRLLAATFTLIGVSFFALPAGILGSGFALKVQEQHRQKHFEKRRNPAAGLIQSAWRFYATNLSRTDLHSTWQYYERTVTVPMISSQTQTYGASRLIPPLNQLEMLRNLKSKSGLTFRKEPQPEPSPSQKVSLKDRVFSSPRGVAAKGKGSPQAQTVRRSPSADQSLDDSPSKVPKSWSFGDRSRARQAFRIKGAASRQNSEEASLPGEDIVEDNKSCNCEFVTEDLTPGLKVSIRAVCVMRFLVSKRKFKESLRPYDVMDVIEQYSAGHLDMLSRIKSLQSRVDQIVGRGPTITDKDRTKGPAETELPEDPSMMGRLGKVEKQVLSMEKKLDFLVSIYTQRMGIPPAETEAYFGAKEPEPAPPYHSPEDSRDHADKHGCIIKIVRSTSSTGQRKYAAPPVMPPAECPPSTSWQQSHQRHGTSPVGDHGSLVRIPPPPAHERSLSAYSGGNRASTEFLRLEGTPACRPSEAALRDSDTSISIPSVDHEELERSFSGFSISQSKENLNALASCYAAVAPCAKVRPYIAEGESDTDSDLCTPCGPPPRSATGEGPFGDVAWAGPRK

[4] = molecular target: Potassium voltage-gated channel subfamily E member 1 (Homo sapiens) + Potassium voltage-gated channel subfamily KQT member 1 (Homo sapiens) (UniProt P15382+P51787); test: block of human IKs channel complex – CHO-K1 cells, thallium flux, FluxOR, selectivity assay for KCNQ1 inhibitor project (AID 652147;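 active means mean percent inhibition of duplicate wells above the buffer-only control mean plus 3 SD of those controls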;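 on inhibition: 0% = buffer only wells and 100% = XE-991 inhibitor control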); conditions: KCNQ1/KCNE1 cells, FluxOR thallium flux fluorescence, at 10 µM; hits give high values
Potassium voltage-gated channel subfamily E member 1 (Homo sapiens) + Potassium voltage-gated channel subfamily KQT member 1 (Homo sapiens), sequence (P51787 whole entry, looked up): as the sequence (P51787 whole entry, looked up) above
Outline: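 Test system: cells expressing KCNQ1/KCNE1 channels; Probe or stimulus: Tl2SO4 plus K2SO4 stimulus, each 12.5 mM in 5x stock; Times: 20 min compound pre-incubation at room temperature; Technique: kinetic FluxOR thallium-sensitive fluorescence, 1 Hz sampling, 150 s post-stimulus.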

[5] = molecular target: Potassium voltage-gated channel subfamily KQT member 1 (Homo sapiens) (UniProt P51787); test: block of human KCNQ1 potassium current – cell-based, automated electrophysiology, orthogonal assay, confirmation (AID 624120;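 active means KCNQ1 current drop exceeding 3 SD of negative control wells, seen in both duplicate runs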); conditions: KCNQ1-CHO cells, automated patch clamp current; at 10 µM
Outline: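 Assay system: KCNQ1-expressing CHO cells. Medium: external buffer at pH 7.4. Doses: single test compound dose of 10 µM final. Detection: amphotericin-perforated automated patch clamp. Evaluation: percent change in steady-state +40 mV current, post- versus pre-compound. Benchmarks: negative controls.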

Compound	inhibition [1]	fluorescence ratio (Tl flux) [2]	outcome [3]	inhibition [4]	outcome [5]	inhibition [3]	outcome [4]
CCCN1Cc2cccc(C(=O)NCc3ccccc3)c2C1=O	83% (active)	0.478	inactive	80% (active)			
COc1ccc(Cl)cc1NC(=O)C(C)N1CCc2ccccc21 (configuration not stated)	114% (active)	0.428		132% (active)	inactive	91% (active)	
S=C(NCC1CCCO1)N1CCN(c2ccc(Cl)c(Cl)c2)CC1 (configuration not stated)	101% (active)	0.501			active	76% (active)	inactive
Cc1cccc(NC(=S)Nc2ccc(Cl)c(Cl)c2)c1	49% (active)	0.565	inactive				inactive
C=CCOC(=O)C1=C(C)NC(SCC(=O)OCC)=C(C#N)C1c1ccc(C)cc1 (configuration not stated)	124% (active)	0.425		160% (active)	active	115% (active)	
CS(=O)(=O)N(CC(=O)Nc1ccc(Cl)c(Cl)c1)C1CCCCC1	56.5% (active)	0.476				63.3% (active)	inactive
O=C1CCc2cc(S(=O)(=O)N3CCC(C(=O)NCc4ccccc4Cl)CC3)ccc2N1	0% [the number is a placeholder, only the call stands]	0.447	inactive				inactive
Cc1nc2ccccc2cc1OCc1ccc(F)cc1	126% (active)	0.438		88.5% (active)	inactive	99% (active)	
COC(=O)c1ccc(NC(=O)Nc2ccc(C)cc2)cc1	62.5% (active)	0.504	inactive				inactive
Clc1cccc(-c2nc(NCC3CCCO3)c3ccccc3n2)c1 (configuration not stated)	116% (active)	0.394		154% (active)	inactive	118% (active)	
CC(C)OCCCNc1ncnc2c1[nH]c1ccc(F)cc12	95.5% (active)	0.443	inactive		active		inactive
C=CCSc1nsc(NC(=O)Nc2cccc(C(C)=O)c2)n1	100% (active)	0.489		60% (active)	inactive	74% (active)	
Cc1nc(N2CCN(c3ccccn3)CC2)c2c(C)c(C(=O)Nc3ccc(F)cc3)sc2n1	146% (active)	0.324 (active)				141% (active)	
S=C(NCCCc1ccccc1)Nc1ccc(Br)cc1	150% (active)	0.591	inactive	76.5% (active)	inactive		
Cc1cc(Br)ccc1NC(=O)c1cnc(N2CCN(c3ccccn3)CC2)c2ccccc12	89% (active)	0.444		124% (active)	inactive	94.7% (active)	
CC(C)(CCl)C(=O)Nc1ccc(Sc2ccc(F)cc2)cc1	166% (active)	0.393				111% (active)	
O=C(CNCCC1=CCCCC1)Nc1ccccc1N1CCCCCC1	144% (active)	0.402		175% (active)	inactive	114% (active)	
Cc1cc(C)cc(NC(=O)NC2CCCCCCC2)c1	146% (active)	0.465	inactive	164% (active)	active		
CCCC(=O)N1CCN(c2nnc(-c3ccc(C)cc3)c3ccccc23)CC1	0% [the number is a placeholder, only the call stands]	0.507		78% (active)		75% (active)	
Cc1ccccc1C(=O)OC1OC(=O)C(Cl)=C1Nc1ccccc1 (configuration not stated)	79% (active)	0.434		65% (active)			
Cc1cc2nc3c(=O)n(Cc4ccccc4)c(=O)[nH]c3nc2cc1N	93% (active)	0.332 (active)	inactive	110% (active)			
Cc1cccc(-c2nc3ccc(C(=O)NCCN4CCN(C)CC4)cc3nc2-c2cccc(C)c2)c1	63% (active)	0.34 (active)		118% (active)		107% (active)	
CSc1nccc(NC(=O)c2ccc(C(C)(C)C)cc2)n1	153% (active)	0.366 (active)		144% (active)		105% (active)	
c1ccc2c(c1)C(=NC1CCCCC1)NC2=NC1CCCCC1	48% (active)	0.526	inactive				inactive
O=C(NCCc1ccccc1)c1ccc2c(c1)N(Cc1ccccc1)CCS2	71.5% (active)	0.426		72% (active)		101% (active)	
Cc1nc(Nc2ccc3c(c2)OCCO3)c2nnn(Cc3ccccc3Cl)c2n1	83% (active)	0.413		102% (active)		96% (active)	
